# Data: ChEMBL document CHEMBL3046382, “Synthesis and insecticidal activities and SAR studies of novel benzoheterocyclic diacylhydrazine derivatives” (2009)
# Assays:
# Assay type in all cases: functional
# Mythimna separata [1] = experiment: Stomach toxicity in fourth-instar Mythimna separata (Oriental armyworm) larvae in compound treated corn leaves assessed as mortality at 50 mg/kg measured after 4 days; conditions: 96 h
# Helicoverpa armigera [2] = experiment: Contact toxicity in Helicoverpa armigera assessed as mortality at 1000 mg/L by topical application measured after 4 days […]
# Method in brief: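 Third-instar larvae; compounds in acetone at 1000 mg L⁻¹, 0.5 μL applied to the thoracic tergite by microapplicator. Larvae then returned to standard rearing conditions. Percentage mortality scored 4 days after treatment.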
# Mythimna separata [3] = experiment: Stomach toxicity in fourth-instar Mythimna separata (Oriental armyworm) larvae in compound treated corn leaves assessed as mortality at 10 mg/kg measured after 4 days; conditions: 96 h
# Mythimna separata [4] = experiment: Stomach toxicity in fourth-instar Mythimna separata (Oriental armyworm) larvae in compound treated corn leaves assessed as mortality at 25 mg/kg measured after 4 days; conditions: 96 h
# Spodoptera exigua [5] = experiment: Stomach toxicity in Spodoptera exigua in compound treated cabbage leaves assessed as mortality measured after 3 days by leaf-dip method; conditions: 72 h
# Method in brief: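 Cabbage leaf disks (5 cm × 3 cm) dipped 3 s in test solution, air-dried, and placed singly in 80 cm³ boxes. Each disk given five third-instar larvae. Water- and acetone-treated leaves as controls, each treatment three times. Percentage mortality read at 3 days.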
# Mythimna separata [6] = experiment: Stomach toxicity in fourth-instar Mythimna separata (Oriental armyworm) larvae in compound treated corn leaves assessed as mortality at 100 mg/kg measured after 4 days; conditions: 96 h
# Plutella xylostella [7] = experiment: Contact toxicity in fourth-instar Plutella xylostella (diamondback moth) larva assessed as mortality measured after 48 hr by insect-dip method
# Method in brief: (§1)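 Fourth-instar larvae immersed for 5 min in acetone solutions diluted with water, five concentrations. Larvae then held at 25 ± 1 °C under standard rearing. Usually 30 insects per dose, each treatment in triplicate, water-only control. Mortality read at 48 and 72 h and LC50 derived.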
# Culicidae [8] = experiment: Toxicity against fourth-instar larvae of Culex pipiens pallens assessed as mortality at 0.5 mg/kg measured after 7 to 10 days
# Method in brief: (§2)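 For each concentration, 1 mL of dilution was added to 99 mL water and 20 fourth-instar larvae introduced. Percentage mortality assessed 7–10 days after treatment.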
# Culicidae [9] = experiment: Toxicity against fourth-instar larvae of Culex pipiens pallens assessed as mortality at 2 mg/kg measured after 7 to 10 days; method in brief: as §2
# Mythimna separata [10] = experiment: Stomach toxicity in fourth-instar Mythimna separata (Oriental armyworm) larvae in compound treated corn leaves assessed as mortality at 2.5 mg/kg measured after 4 days; conditions: 96 h
# Plutella xylostella [11] = experiment: Contact toxicity in fourth-instar Plutella xylostella (diamondback moth) larva assessed as mortality measured after 72 hr by insect-dip method; method in brief: as §1
# Mythimna separata [12] = experiment: Stomach toxicity in fourth-instar Mythimna separata(Oriental armyworm) larvae in compound treated corn leaves assessed as mortality at 200 mg/kg measured after 4 days; conditions: 96 h
# Helicoverpa armigera [13] = experiment: Stomach toxicity in Helicoverpa armigera in compound treated corn leaves assessed as mortality at 1000 mg/L measured after 4 days by leaf-dip method
# Method in brief: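 Corn leaves dipped in acetone solution at 1000 mg L⁻¹ and air-dried. Each treated disk placed singly in a 24-hole box and given 10 third-instar larvae. Percentage mortality scored after 4 days.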
# Mythimna separata [14] = experiment: Stomach toxicity in fourth-instar Mythimna separata (Oriental armyworm) larvae in compound treated corn leaves assessed as mortality at 5 mg/kg measured after 4 days; conditions: 96 h
# Ostrinia nubilalis = experiment: Stomach toxicity in Ostrinia nubilalis (European corn borer) in compound treated corn leaves assessed as mortality measured after 4 days by leaf-dip method; conditions: for LC50: Ostrinia nubilalis, 96 h
# Method in brief: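 Corn leaf disks (about 5 cm) dipped 3–5 s in test solution, air-dried, and placed singly in 7 cm glass vessels. Each disk given 10 third-instar larvae. Acetone-treated leaves as control, four replicates. Percentage mortality at 4 days; LC50 and LC95 derived.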
# Spodoptera exigua [15] = experiment: Contact toxicity in fourth-instar Spodoptera exigua assessed as mortality by topical application measured after 48 hr; conditions: read-out: LD50 (the source's name)
# Method in brief: (§3)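 Topical application to fourth-instar larvae: 1.0 μL of acetone dilution at various concentrations placed on the thoracic tergite by automatic microapplicator. Larvae then returned to standard rearing. Acetone-only control, each treatment three times. Mortality calculated at 48 and 72 h and LC50 derived.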
# Culicidae [16] = experiment: Toxicity against fourth-instar larvae of Culex pipiens pallens assessed as mortality at 1 mg/kg measured after 7 to 10 days; method in brief: as §2
# Spodoptera exigua [17] = experiment: Contact toxicity in fourth-instar Spodoptera exigua assessed as mortality by topical application measured after 72 hr; conditions: read-out: LD50 (the source's name); method in brief: as §3
Structure (SMILES),mortality at 50 mg/kg (Mythimna separata [1]),Activity (Helicoverpa armigera [2]),mortality at 10 mg/kg (Mythimna separata [3]),mortality at 25 mg/kg (Mythimna separata [4]),LC50 (Spodoptera exigua [5]),mortality at 100 mg/kg (Mythimna separata [6]),LC50 (Plutella xylostella [7]),mortality at 0.5 mg/kg (Culicidae [8]),mortality at 2 mg/kg (Culicidae [9]),mortality at 2.5 mg/kg (Mythimna separata [10]),LC50 (Plutella xylostella [11]),mortality at 200 mg/kg (Mythimna separata [12]),Activity (Helicoverpa armigera [13]),mortality at 5 mg/kg (Mythimna separata [14]),LC95 (Ostrinia nubilalis),LC50 (Ostrinia nubilalis),LC50 (Spodoptera exigua [15]),mortality at 1 mg/kg (Culicidae [16]),LC50 (Spodoptera exigua [17])
Cc1cc(C)cc(C(=O)N(NC(=O)c2ccc3c(c2C)CC(C)O3)C(C)(C)C)c1 (stereo unspecified),100%,50%,95%,100%,12.7 µg/mL,100%,124 µg/mL,10%,80%,20%,81.4 µg/mL,100%,70%,80%,271.89 µg/mL,40.5 µg/mL,190 µg/mL,10%,52.8 µg/mL
"Cc1cc(C)cc(C(=O)N(NC(=O)c2ccc3c(c2Cl)CCCO3)C(C)(C)C)c1 [N'-TERT-BUTYL-N'-(3,5-DIMETHYLBENZOYL)-N-5-CHLORO-6-CHROMANECARBOHYDRAZIDE]",–,40%,–,–,5.5 µg/mL,–,113 µg/mL,–,–,–,70.8 µg/mL,–,80%,–,405.65 µg/mL,55.6 µg/mL,17.3 µg/mL,–,11.7 µg/mL
Cc1cc(C)cc(C(=O)N(NC(=O)c2ccc3c(c2C)CCCO3)C(C)(C)C)c1 [CHROMAFENOZIDE],100%,60%,100%,100%,6.3 µg/mL,100%,236 µg/mL,10%,100%,80%,123 µg/mL,100%,65%,100%,139.25 µg/mL,18.6 µg/mL,29.8 µg/mL,80%,14.9 µg/mL
Cc1cc(C)cc(C(=O)N(NC(=O)c2ccc3c(c2C)OC(C)C3)C(C)(C)C)c1 (stereo unspecified) [FUXIAN],100%,60%,100%,100%,5 µg/mL,100%,372 µg/mL,50%,100%,95%,304 µg/mL,100%,60%,100%,147.78 µg/mL,25.6 µg/mL,59.6 µg/mL,100%,12.6 µg/mL
